Assay results as given in ChEMBL document CHEMBL4052644, “Synthesis of novel benzylidene analogues of betulinic acid as potent cytotoxic agents” (Eur J Med Chem, 2017).

Columns and labels:
SK-MEL-2 = assay: Cytotoxicity against human SK-MEL-2 cells assessed as reduction in cell viability; type: functional, cell-based
[1] = Selectivity index, ratio of IC50 for human FR2 cells to IC50 for human MCF7 cells; type: functional
How it was run: (§1)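 Selectivity index is the IC50 in normal breast epithelial fR2 cells divided by the IC50 in each cancer line. All IC50 values come from the SRB assay.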

[2] = Selectivity index, ratio of IC50 for human FR2 cells to IC50 for human PC3 cells; type: functional; how it was run: as §1
HCT-116 [3] = assay: Cytotoxicity against human HCT116 cells assessed as reduction in cell viability after 48 hrs by SRB assay; type: functional, cell-based; conditions: HCT-116, 48 h
How it was run: (§2)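 SRB assay. Compounds active at 10 µM in the primary screen were retested at 1, 2.5 and 5 µM, and IC50 was calculated from these concentrations. The normal breast epithelial line fR2 was tested alongside the cancer lines.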

A549 [4] = assay: Growth inhibition of human A549 cells at 10 uM after 48 hrs by SRB assay relative to control; type: functional; conditions: A549, 48 h, read-out: GI
How it was run: (§3)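 Primary SRB screen of every compound at a single concentration of 10 µM. Growth inhibition is expressed relative to control.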

HCT-116 [5] = assay: Growth inhibition of human HCT116 cells at 10 uM after 48 hrs by SRB assay relative to control; type: functional; conditions: HCT-116, 48 h, read-out: GI; how it was run: as §3
A549 [6] = assay: Cytotoxicity against human A549 cells assessed as reduction in cell viability after 48 hrs by SRB assay; type: functional, cell-based; conditions: A549, 48 h; how it was run: as §2
PC-3 [7] = assay: Growth inhibition of human PC3 cells at 10 uM after 48 hrs by SRB assay relative to control; type: functional; conditions: PC-3, 48 h, read-out: GI; how it was run: as §3
PC-3 [8] = assay: Cytotoxicity against human PC3 cells assessed as reduction in cell viability after 48 hrs by SRB assay; type: functional, cell-based; conditions: PC-3, 48 h; how it was run: as §2
[9] = Selectivity index, ratio of IC50 for human FR2 cells to IC50 for human A549 cells; type: functional; how it was run: as §1
[10] = Selectivity index, ratio of IC50 for human FR2 cells to IC50 for human HCT116 cells; type: functional; how it was run: as §1
MIA PaCa-2 [11] = assay: Cytotoxicity against human MIAPaCa2 cells assessed as reduction in cell viability after 48 hrs by SRB assay; type: functional, cell-based; conditions: MIA PaCa-2, 48 h; how it was run: as §2
[12] = Selectivity index, ratio of IC50 for human FR2 cells to IC50 for human MIAPaCa2 cells; type: functional; how it was run: as §1
MCF7 [13] = assay: Growth inhibition of human MCF7 cells at 10 uM after 48 hrs by SRB assay relative to control; type: functional; conditions: MCF7, 48 h, read-out: GI; how it was run: as §3
MIA PaCa-2 [14] = assay: Growth inhibition of human MIAPaCa2 at 10 uM after 48 hrs by SRB assay relative to control; type: functional; conditions: MIA PaCa-2, 48 h, read-out: GI; how it was run: as §3
[15] = Cytotoxicity against human FR2 cells assessed as reduction in cell viability after 48 hrs by SRB assay; type: cell-based; conditions: FR2, 48 h; how it was run: as §2
MCF7 [16] = assay: Cytotoxicity against human MCF7 cells assessed as reduction in cell viability after 48 hrs by SRB assay; type: functional, cell-based; conditions: MCF7, 48 h; how it was run: as §2

Compound	IC50 (SK-MEL-2) [µM]	Ratio IC50 [1]	Ratio IC50 [2]	IC50 (HCT-116 [3]) [µM]	inhibition of growth at 10 µM (A549 [4]) [%]	inhibition of growth at 10 µM (HCT-116 [5]) [%]	IC50 (A549 [6]) [µM]	inhibition of growth at 10 µM (PC-3 [7]) [%]	IC50 (PC-3 [8]) [µM]	Ratio IC50 [9]	Ratio IC50 [10]	IC50 (MIA PaCa-2 [11]) [µM]	Ratio IC50 [12]	inhibition of growth at 10 µM (MCF7 [13]) [%]	inhibition of growth at 10 µM (MIA PaCa-2 [14]) [%]	IC50 [15] [µM]	IC50 (MCF7 [16]) [µM]
CC(C)[C@@H]1CC[C@]2(C(=O)O)CC[C@]3(C)[C@H](CC[C@@H]4[C@@]5(C)C=C(C#N)C(=O)C(C)(C)[C@@H]5CC[C@]43C)[C@@H]12	0.81																
C=C(C)[C@@H]1CC[C@]2(C(=O)O)CC[C@]3(C)[C@H](CC[C@@H]4[C@@]5(C)C/C(=C\c6ccc(Br)o6)C(=O)C(C)(C)[C@@H]5CC[C@]43C)[C@@H]12		2.432	2.389	2.9	91	87	2.9	79	5.7	4.69	4.696	5.2	2.619	92	75	13.6	5.6
C=C(C)[C@@H]1CC[C@]2(C(=O)O)CC[C@]3(C)[C@H](CC[C@@H]4[C@@]5(C)C/C(=C\c6ccsc6)C(=O)C(C)(C)[C@@H]5CC[C@]43C)[C@@H]12		7.151	3.095	5.1	95	91	3.9	82	6.7	5.317	4.066	5.3	3.913	92	76	20.7	2.9
C=C(C)[C@@H]1CC[C@]2(C(=O)O)CC[C@]3(C)[C@H](CC[C@@H]4[C@@]5(C)C/C(=C\c6ccc(F)cc6)C(=O)C(C)(C)[C@@H]5CC[C@]43C)[C@@H]12		16.15	11.1	3.6	92	99	2.6	95	6.4	27.33	19.73	5.4	13.15	95	96	71.1	4.4
C=C(C)[C@@H]1CC[C@]2(C(=O)O)CC[C@]3(C)[C@H](CC[C@@H]4[C@@]5(C)C/C(=C\c6cccnc6)C(=O)C(C)(C)[C@@H]5CC[C@]43C)[C@@H]12		38.46	15.15	1.97	94	96	3.1	67	6.6	32.25	50.76	4.9	20.4	97	97	100	2.6
C=C(C)[C@@H]1CC[C@]2(C(=O)O)CC[C@]3(C)[C@H](CC[C@@H]4[C@@]5(C)C/C(=C\c6cccc7ccccc67)C(=O)C(C)(C)[C@@H]5CC[C@]43C)[C@@H]12		1.429	2.318	8.4	90	62	3.09	71	5.3	3.977	1.463	7.9	1.555	67	64	12.3	8.6
C=C(C)[C@@H]1CC[C@]2(C(=O)O)CC[C@]3(C)[C@H](CC[C@@H]4[C@@]5(C)C/C(=C\c6ccc(OC)cc6)[C@H](O)C(C)(C)[C@@H]5CC[C@]43C)[C@@H]12		3.126	2.914	4.9	54	63	4.3	52	7.4	5.016	4.402	6.4	3.37	69	67	21.6	6.9
CC(C)[C@@H]1CC[C@]2(C(=O)O)CC[C@]3(C)[C@H](CC[C@@H]4[C@@]5(C)C=C(Cl)C(=O)C(C)(C)[C@@H]5CC[C@]43C)[C@@H]12	0.13																
C=C(C)[C@@H]1CC[C@]2(C(=O)O)CC[C@]3(C)[C@H](CC[C@@H]4[C@@]5(C)C/C(=C\c6cccc([N+](=O)[O-])c6)[C@H](O)C(C)(C)[C@@H]5CC[C@]43C)[C@@H]12		2.68	2.941	3.9	92	88	1.22	80	4.1	9.88	3.092	6.7	1.8	77	80	12.1	4.5
C=C(C)[C@@H]1CC[C@]2(C(=O)O)CC[C@]3(C)[C@H](CC[C@@H]4[C@@]5(C)C/C(=C\c6ccc(OC)cc6)C(=O)C(C)(C)[C@@H]5CC[C@]43C)[C@@H]12		3.522	3.522	5.4	94	69	5.1	81	6.8	4.696	4.435	7.07	3.387	88	71	23.9	6.8
C=C(C)[C@@H]1CC[C@]2(C(=O)O)CC[C@]3(C)[C@H](CC[C@@H]4[C@@]5(C)C/C(=C\c6ccccc6Br)C(=O)C(C)(C)[C@@H]5CC[C@]43C)[C@@H]12		2.464	2.497	4.3	90	86	6.1	77	7.6	3.111	4.413	4.04	4.698	80	81	19	7.7
